Columns and labels:
HeLa and glioma cells = settings: cited from earlier work
CLL cells = assay: MTT cell viability assay in primary CLL samples; assay type: cell-based, human; settings: six fresh primary CLL patient samples, 24 hours with 0-20 μM peptide
How it was run: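 Human PBMCs isolated from fresh patient blood by density centrifugation and kept in RPMI 1640 with 10% FBS and penicillin/streptomycin. Seeded at 3 × 10^5 cells/well with 0–20 µmol/l unlabelled test peptide under tissue-culture conditions, then MTT read-out. Viability expressed as percentage of untreated controls.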

FFLIPKG-R8
Cell uptake and distribution (in words) (HeLa and glioma cells): diffusely label the cytoplasm within five minutes

NH2-asrslhslaG-Ahx-rrrrrrrrGC-COOH [asr-a-r8]
Cell viability (in words) (CLL cells): no loss of viability
